The list is not random: actives were taken first. Their share in the collection is about 1.6%.
UBC13 polyUb = UBC13 polyubiquitin chain formation inhibitors, primary screen, biochemical, TR-FRET, uHTS; AID 485273, 2010; 330,000 compounds, 0.47% hits; Ubiquitin-conjugating enzyme E2 N (Homo sapiens), P61088; inhibition, % at 20 µM; in the data active = inhibition above about 45%, passing the limit was not always enough; inconclusive = no clear call, values can overlap the other calls
DNA FID counter = compounds displacing fluorescent DNA intercalator, primary screen, artefact control for HCV NS3 helicase inhibitor project, biochemical, FID fluorescence | AID 1845, 2009 | 290,000 compounds, 0.17% hits | DNA fluorescent intercalator displacement | inhibition, % at 7.9 µM; in the data active = inhibition above about 37%;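 also: higher means more ethidium bromide displaced from hairpin DNA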
Apaf1 inhib = inhibitors of human Apaf-1 apoptosome, primary screen, biochemical, DEVD-Rh110 fluorescence, uHTS | Apoptotic protease-activating factor 1 (Homo sapiens), O14727 | reconstituted apoptosome caspase-3 activity | inhibition, % at 20 µM | 330,000 compounds, 0.71% hits | AID 489030, 2010; active = inhibition of at least 40% at 20 µM
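Material: reconstituted apoptosome with Apaf-1, cytochrome c, caspase-9, procaspase-3, dATP / Buffer or medium: pH 7.5 Hepes buffer with CHAPS, BSA, DTT / Also added: cytochrome c with DEVD-Rh110 / Schedule: compound with Apaf-1, dATP, procaspase-3 30 min, then 50 min reaction, room temperature / Technique: rhodamine 110 fluorescence at Ex 480/Em 540 nm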
RAD54 branch = inhibitors of human RAD54 branch migration, primary screen, biochemical, fluorescence, single point. DNA repair and recombination protein RAD54-like (Homo sapiens), Q92698. RAD54 Holliday junction branch migration, FAM/BHQ fluorescence. inhibition, % at 10.4 µM. 360,000 compounds, 0.14% hits. AID 602329, 2012;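 active = mean normalized replicate activity at least 40 and at least half of replicates scoring 40 or more; inconclusive = only one of the two criteria met; inactive = mean below 40 and under half of replicates reaching 40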;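 also: inhibitors cause a drop in the FAM fluorescence signal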
Neddyl block = inhibitors of cullin neddylation, primary screen, biochemical, TR-FRET, uHTS, NAE and Ubc12; 360,000 compounds, 0.58% hits; AID 651699, 2012; calls only at 25 µM; in the data active = inhibition above about 36%
Target sequence (P61081 whole entry, looked up): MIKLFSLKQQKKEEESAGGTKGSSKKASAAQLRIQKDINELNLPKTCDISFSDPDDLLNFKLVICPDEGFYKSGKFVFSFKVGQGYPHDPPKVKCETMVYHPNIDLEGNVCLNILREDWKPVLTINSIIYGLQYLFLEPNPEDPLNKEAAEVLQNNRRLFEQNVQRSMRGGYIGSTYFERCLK
Target sequence (Q13564 whole entry, looked up): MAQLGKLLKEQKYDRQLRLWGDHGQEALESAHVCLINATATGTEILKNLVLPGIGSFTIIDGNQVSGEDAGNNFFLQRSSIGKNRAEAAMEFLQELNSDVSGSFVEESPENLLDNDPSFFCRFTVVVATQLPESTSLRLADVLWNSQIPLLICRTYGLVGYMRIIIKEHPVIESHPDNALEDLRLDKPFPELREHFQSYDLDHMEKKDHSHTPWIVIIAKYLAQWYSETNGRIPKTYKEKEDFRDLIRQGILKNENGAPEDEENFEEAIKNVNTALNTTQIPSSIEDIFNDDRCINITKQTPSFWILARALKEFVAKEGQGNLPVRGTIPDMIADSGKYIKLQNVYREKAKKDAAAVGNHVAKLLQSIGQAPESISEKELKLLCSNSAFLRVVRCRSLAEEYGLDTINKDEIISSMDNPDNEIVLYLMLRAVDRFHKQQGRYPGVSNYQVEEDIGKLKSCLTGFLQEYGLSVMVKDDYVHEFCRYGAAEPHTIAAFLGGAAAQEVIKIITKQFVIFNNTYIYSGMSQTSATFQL
RAD52 anneal inh = RAD52 DNA annealing inhibitors, primary screen, biochemical, FRET, single point, set 2; DNA repair protein RAD52 homolog (Homo sapiens), P43351; recombinant RAD52 DNA annealing, FRET fluorescence; inhibition, % at 18.7 µM; 360,000 compounds, 0.46% hits;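 active = every replicate showing at least 50% inhibition; inconclusive = mean inhibition at least 50% but not in every replicate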
Casp3 counter = CASP3 inhibitor validation, counterassay for project on UBE2N polyubiquitination blockers, biochemical, one dose | inhibition, % at 20 µM | shares compounds with UBC13 polyUb | Recombinant caspase-3, Caspase-Glo 3/7 luminescence, 60 min | 1,400 compounds, 4% hits;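 active = mean inhibition across replicates above about 26%, limit read from the data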
UBC13 conf = UBC13 polyubiquitination inhibitors, single-point retest, confirmation, biochemical, TR-FRET, single concentration; shares compounds with UBC13 polyUb; inhibition, % at 10 µM; 1,400 compounds, 68% hits; AID 488859, 2010; in the data active = inhibition above about 45%; inconclusive = no clear call, values can overlap the other calls
Numbers stand for hits.

`C[C@@H]1CN([C@@H](C)CO)S(=O)(=O)c2ccc(C3=CCCC3)cc2O[C@@H]1CN(C)Cc1ccccc1F` gave RAD54 branch inactive and RAD52 anneal inh inactive.
For C[C@@H]1CCCCO[C@H](CN(C)S(=O)(=O)c2ccccc2)[C@@H](C)CN([C@H](C)CO)C(=O)c2cc(NC(=O)CCCCCC(=O)Nc3ccccc3N)ccc2O1 the results were RAD52 anneal inh inactive.
For Oc1[nH]c2ccccc2c1N=NC(=S)NCC1CCCO1 (stereo not given) the results were UBC13 polyUb 98, DNA FID counter inactive, Apaf1 inhib inactive, Neddyl block inactive, RAD52 anneal inh inactive, Casp3 counter inactive and UBC13 conf 102.
Screening CC[C@]12c3[nH]c4ccccc4c3CCN1C(=O)C(CC(=O)NC/C=C(\C)CCC=C(C)C)C[C@@H]2C(=O)N1CCN(C(=O)c2ccco2)CC1 (stereo not given in full) returned UBC13 polyUb inactive, Apaf1 inhib inactive, RAD54 branch inactive, Neddyl block inactive and RAD52 anneal inh inactive.
CS(=O)(=O)c1ncc(Cl)c(C(=O)Nc2ccc(N3CCOCC3)cc2)n1 was read as UBC13 polyUb 45, DNA FID counter inactive, Apaf1 inhib inactive, Neddyl block inactive, Casp3 counter inactive and UBC13 conf inactive.
For O=C(NN1C(=O)/C(=C/C=C/c2ccco2)SC1=S)c1ccccc1O the results were UBC13 polyUb 45, DNA FID counter inactive, Apaf1 inhib inactive, RAD54 branch inactive, Neddyl block inactive, RAD52 anneal inh inactive, Casp3 counter inactive and UBC13 conf inactive.
For CCn1c(O)c(N=NC(=S)NCC2CCCO2)c2ccccc21 (stereo not given) the results were UBC13 polyUb 77, DNA FID counter inactive, Apaf1 inhib inactive, Neddyl block inactive, RAD52 anneal inh inactive, Casp3 counter inactive and UBC13 conf 95.
CCOC(=O)CSc1nc2ccccc2c(=O)n1NC(=O)c1ccccc1 was read as UBC13 polyUb 48, DNA FID counter inactive, Apaf1 inhib inactive, RAD54 branch inactive, Neddyl block inactive, Casp3 counter inactive and UBC13 conf inactive.
COc1ccccc1S(=O)(=O)N[C@@H]1C=C[C@@H](CC(=O)N2CCN(C)CC2)O[C@H]1CO was read as RAD54 branch inactive and RAD52 anneal inh inactive.
Screening C#CCOCCOCCOCCNc1nc(N2CCN(C(=O)[C@H](CO)n3cc([C@@H](N)C(C)C)nn3)CC2)nc(N2CCN(C(=O)[C@H](CCC(=O)O)n3cc([C@@H](N)CCCCN)nn3)CC2)n1 returned UBC13 polyUb 45.4, Apaf1 inhib inactive, RAD54 branch inactive, Neddyl block inactive, RAD52 anneal inh inactive, Casp3 counter inactive and UBC13 conf 46.7.
`COc1ccccc1-c1ccc(C2[C@H]3CNC[C@@H]2N3S(=O)(=O)c2ccccc2)cc1` (stereo not given in full) gave RAD52 anneal inh inactive.
For O=C(Nc1ccncc1)C1CCN(S(=O)(=O)c2cccc(C(F)(F)F)c2)CC1 the results were UBC13 polyUb 54.2, Apaf1 inhib inactive, RAD54 branch inactive, Neddyl block inactive, RAD52 anneal inh inactive, Casp3 counter inactive and UBC13 conf inactive.
Screening C#CCOCCOCCOCCNc1nc(N2CCN(C(=O)[C@H](CCCCN)n3cc([C@@H](N)CO)nn3)CC2)nc(N2CCN(C(=O)[C@H](CCCCN)n3cc([C@@H](N)CC(C)C)nn3)CC2)n1 returned UBC13 polyUb 73.4, Apaf1 inhib inactive, RAD54 branch inactive, Neddyl block inactive, RAD52 anneal inh inactive, Casp3 counter inactive and UBC13 conf 66.2.
`COCC(=O)N1C[C@@H](C)[C@H](OC)CN(C)C(=O)c2ccc(NC(=O)Nc3ccccc3)cc2OC[C@@H]1C` gave RAD52 anneal inh inactive.
Screening COc1ccc2[nH]cc(CCNC(=O)Nc3ccccc3)c2c1 returned UBC13 polyUb 52, DNA FID counter inactive, Apaf1 inhib inactive, RAD54 branch inactive, Neddyl block inactive, RAD52 anneal inh inactive, Casp3 counter inactive and UBC13 conf inactive.
CN(C)CC#Cc1ccc([C@@H]2[C@H](CO)N3CCCCN(C(=O)Nc4ccccc4F)C[C@@H]23)cc1 was read as RAD54 branch inactive and RAD52 anneal inh inactive.
Screening CC(=O)NC(c1ccco1)c1cc(Cl)c2ccccc2c1O (stereo not given) returned UBC13 polyUb 47, Apaf1 inhib inactive, RAD54 branch inactive, RAD52 anneal inh inactive, Casp3 counter inactive and UBC13 conf inactive.
Screening C[C@H](CO)N1C[C@H](C)[C@@H](CN(C)Cc2ccccc2C(=O)O)Oc2ncc(C#CC3CC3)cc2C1=O returned RAD54 branch inactive and RAD52 anneal inh inactive.
COCC(=O)Nc1ccc2c(c1)C(=O)N(C)C[C@@H](OC)[C@@H](C)CN(Cc1cccnc1)[C@@H](C)CO2 was read as RAD54 branch inactive and RAD52 anneal inh inactive.
Screening C[C@@H]1CN([C@@H](C)CO)C(=O)Cc2cc(NC(=O)CCN3CCOCC3)ccc2O[C@H]1CN(C)Cc1ccc(Oc2ccccc2)cc1 returned RAD54 branch inactive and RAD52 anneal inh inactive.
`C[C@@H]1CCCCO[C@@H](CN(C)Cc2ccccc2)[C@@H](C)CN([C@@H](C)CO)C(=O)c2cc(NC(=O)CCC(F)(F)F)ccc2O1` gave RAD54 branch inactive and RAD52 anneal inh inactive.
